Measured values published in ChEMBL document CHEMBL2146441, “2,6-Disubstituted imidazo[2,1-b][1,3,4]thiadiazoles: search for anticancer agents” (2012).

Experiments:
Format in all cases: functional
[1] = system: SF-295; experiment: Cytotoxicity against human SF295 cells assessed as cell growth at 10^-6 M after 48 hrs by SRB assay; settings: SF-295, 48 h, read-out: Activity
[2] = system: MOLT-4; experiment: Growth inhibition of human MOLT4 cells after 48 hrs by SRB assay; settings: MOLT-4, 48 h
Method in brief: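 Leukemia suspension lines grown in RPMI 1640 with 5% FBS, seeded at 5000–40,000 cells/well, and preincubated 24 h at 37 °C, 5% CO2. Compound, stocked in DMSO, given either once at 10^-5 M or at five 10-fold dilutions for 48 h. Settled cells fixed with 80% TCA (final 16%), stained with SRB, and read at 515 nm. GI50 calculated against time-zero and control growth.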

[3] = system: T47D; experiment: Cytotoxicity against human T47D cells assessed as cell growth at 10^-8 M after 48 hrs by SRB assay; settings: read-out: Activity
[4] = system: U-251; experiment: Cytotoxicity against human U251 cells assessed as cell growth at 10^-6 M after 48 hrs by SRB assay; settings: U-251, 48 h, read-out: Activity
[5] = system: T47D; experiment: Cytotoxicity against human T47D cells assessed as cell growth at 10^-4 M after 48 hrs by SRB assay; settings: read-out: Activity
[6] = system: HCT-15; experiment: Cytotoxicity against human HCT15 cells assessed as cell growth at 10^-7 M after 48 hrs by SRB assay; settings: HCT-15, 48 h, read-out: Activity
Method in brief: (§1)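 NCI-60 five-dose screen. Cells were grown in RPMI 1640 with 5% FBS and seeded at 5000–40,000 cells/well according to doubling time. They were pre-incubated 24 h at 37 °C in 5% CO₂, and time-zero (Tz) plates were TCA-fixed at drug addition. Five 10-fold dilutions of DMSO stock were applied for 48 h. Read-out was SRB staining, 515 nm absorbance, with percent growth calculated versus Tz and untreated control.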

[7] = system: NCI-H322M; experiment: Growth inhibition of human NCI-H322M cells after 48 hrs by SRB assay; settings: for CC50: read-out: LC50 (the source's name)
Method in brief: (§2)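 Adherent NCI-60 lines grown in RPMI 1640 with 5% FBS, seeded at 5000–40,000 cells/well, and preincubated 24 h at 37 °C, 5% CO2. Compound, stocked in DMSO, given either once at 10^-5 M or at five 10-fold dilutions for 48 h. Cells fixed with cold TCA (final 10%), stained with 0.4% SRB, and read at 515 nm. GI50 taken as 50% reduction in net protein increase versus time-zero and control plates.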

[8] = system: RXF 393; experiment: Cytotoxicity against human RXF393 cells assessed as cell growth at 10^-4 M after 48 hrs by SRB assay; settings: RXF 393, 48 h, read-out: Activity
[9] = Growth inhibition of human MDA-MB-81 cells after 48 hrs by SRB assay
[10] = system: MCF7; experiment: Cytotoxicity against human MCF7 cells assessed as cell growth at 10^-8 M after 48 hrs by SRB assay; settings: MCF7, 48 h, read-out: Activity
[11] = Growth inhibition of human Hs 578T cells after 48 hrs by SRB assay; method in brief: as §2
[12] = system: MDA-MB-231; experiment: Growth inhibition of human MDA-MB-231 cells after 48 hrs by SRB assay; settings: MDA-MB-231, 48 h; method in brief: as §2
[13] = system: HCT-116; experiment: Cytotoxicity against human HCT116 cells assessed as cell growth at 10^-5 M after 48 hrs by SRB assay; settings: HCT-116, 48 h, read-out: Activity; method in brief: as §1
[14] = system: MCF7; experiment: Cytotoxicity against human MCF7 cells assessed as cell growth at 10^-7 M after 48 hrs by SRB assay; settings: MCF7, 48 h, read-out: Activity
[15] = system: SK-MEL-2; experiment: Cytotoxicity against human SK-MEL-2 cells assessed as cell growth at 10^-4 M after 48 hrs by SRB assay; settings: SK-MEL-2, 48 h, read-out: Activity
[16] = system: HOP-62; experiment: Cytotoxicity against human HOP62 cells assessed as cell growth at 10^-5 M after 48 hrs by SRB assay; settings: HOP-62, 48 h, read-out: Activity; method in brief: as §1
[17] = system: HCT-15; experiment: Cytotoxicity against human HCT15 cells assessed as cell growth at 10^-6 M after 48 hrs by SRB assay; settings: HCT-15, 48 h, read-out: Activity; method in brief: as §1
[18] = Cytotoxicity against human Hs 578T cells assessed as cell growth at 10^-4 M after 48 hrs by SRB assay; settings: read-out: Activity; method in brief: as §1
[19] = system: 786-0; experiment: Cytotoxicity against human 786-0 cells assessed as cell growth at 10^-5 M after 48 hrs by SRB assay; settings: 786-0, 48 h, read-out: Activity
Method in brief: (§3)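 NCI-60 screen: lines kept in RPMI 1640 with 5% FBS, seeded at 5000–40,000 cells/well by doubling time, preincubated 24 h at 37 °C in 5% CO2. Time-zero plates TCA-fixed at drug addition. DMSO stocks diluted in medium, 48 h exposure. Fixation in cold TCA (final 10% adherent, 16% suspension), 0.4% SRB stain, solubilised in 10 mM Tris base, A515. Percent growth computed against control and time-zero.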

[20] = system: SK-OV-3; experiment: Cytotoxicity against human SKOV3 cells assessed as cell growth at 10^-7 M after 48 hrs by SRB assay; settings: SK-OV-3, 48 h, read-out: Activity
[21] = system: EKVX; experiment: Cytotoxicity against human EKVX cells assessed as cell growth at 10^-5 M after 48 hrs by SRB assay; settings: read-out: Activity; method in brief: as §3
[22] = system: SNB-75; experiment: Cytotoxicity against human SNB75 cells assessed as cell growth at 10^-6 M after 48 hrs by SRB assay; settings: SNB-75, 48 h, read-out: Activity
[23] = system: RXF 393; experiment: Cytotoxicity against human RXF393 cells assessed as cell growth at 10^-8 M after 48 hrs by SRB assay; settings: RXF 393, 48 h, read-out: Activity
[24] = system: SK-MEL-28; experiment: Cytotoxicity against human SK-MEL-28 cells assessed as cell growth at 10^-8 M after 48 hrs by SRB assay; settings: SK-MEL-28, 48 h, read-out: Activity
[25] = system: CAKI-1; experiment: Cytotoxicity against human Caki1 cells assessed as cell growth at 10^-5 M after 48 hrs by SRB assay; settings: CAKI-1, 48 h, read-out: Activity; method in brief: as §3
[26] = system: HOP-62; experiment: Cytotoxicity against human HOP62 cells assessed as cell growth at 10^-7 M after 48 hrs by SRB assay; settings: HOP-62, 48 h, read-out: Activity; method in brief: as §1
[27] = system: COLO; experiment: Cytotoxicity against human COLO […] cells assessed as cell growth at 10^-8 M after 48 hrs by SRB assay; settings: read-out: Activity; method in brief: as §3
[28] = system: PC-3; experiment: Cytotoxicity against human PC3 cells assessed as cell growth at 10^-7 M after 48 hrs by SRB assay; settings: PC-3, 48 h, read-out: Activity
[29] = system: Malme-3M; experiment: Growth inhibition of human MALME-3M cells after 48 hrs by SRB assay; settings: for CC50: read-out: LC50 (the source's name); method in brief: as §2
[30] = system: OVCAR-8; experiment: Cytotoxicity against human OVCAR8 cells assessed as cell growth at 10^-6 M after 48 hrs by SRB assay; settings: OVCAR-8, 48 h, read-out: Activity

SMILES | growth at 1 µM [1] | GI50 [2] | LC50 [2] | TGI [2] | growth at 0.01 µM [3] | growth at 1 µM [4] | growth at 100 µM [5] | growth at 0.1 µM [6] | GI50 [7] | TGI [7] | CC50 [7] | growth at 100 µM [8] | GI50 [9] | growth at 0.01 µM [10] | GI50 [11] | LC50 (concentration killing 50% of starting cells) [11] | TGI [11] | GI50 [12] | TGI [12] | growth at 10 µM [13] | also measured
COc1ccc(-c2nn3cc(-c4ccc(O)cc4O)nc3s2)cc1 | 74% | 3.04 µM | > 100 µM | 29.8 µM | 104% | 77% | -20% | 92% | 3.23 µM | > 100 µM | > 100 µM | -63% | 1.37 µM | 92% | 1.92 µM | > 100 µM | 9.27 µM | 1.37 µM | 3.57 µM | -62% | growth at 0.1 µM [14]: 89%; growth at 100 µM [15]: -48%; growth at 10 µM [16]: -33%; growth at 1 µM [17]: 93%; growth at 100 µM [18]: -1%; growth at 10 µM [19]: -78%; growth at 0.1 µM [20]: 94%; growth at 10 µM [21]: 15%; growth at 1 µM [22]: 33%; growth at 0.01 µM [23]: 99%; growth at 0.01 µM [24]: 95%; growth at 10 µM [25]: 8%; growth at 0.1 µM [26]: 91%; growth at 0.01 µM [27]: 104%; growth at 0.1 µM [28]: 91%; GI50 [29]: 1.32 µM; TGI [29]: 4.7 µM; CC50 [29]: > 100 µM; growth at 1 µM [30]: 81%
COc1ccc(-c2nn3cc(-c4cccc(N)c4)nc3s2)cc1 | 72% | 3 µM | > 100 µM | > 100 µM | 97% | 95% | -14% | 106% | 7.15 µM | 87.2 µM | > 100 µM | -90% | 1.58 µM | 86% | 2.33 µM | > 100 µM | 23.3 µM | 1.58 µM | 13.2 µM | 16% | LC50 (concentration killing 50% of cells present at time zero) [12]: > 100 µM; growth at 0.1 µM [14]: 78%; growth at 100 µM [15]: 38%; growth at 10 µM [16]: 15%; growth at 1 µM [17]: 86%; growth at 100 µM [18]: -10%; growth at 10 µM [19]: 23%; growth at 0.1 µM [20]: 97%; growth at 10 µM [21]: 2%; growth at 1 µM [22]: 52%; growth at 0.01 µM [23]: 90%; growth at 0.01 µM [24]: 95%; growth at 10 µM [25]: 2%; growth at 0.1 µM [26]: 98%; growth at 0.01 µM [27]: 103%; growth at 0.1 µM [28]: 81%; GI50 [29]: 1.74 µM; TGI [29]: 6.5 µM; CC50 [29]: 47.3 µM; growth at 1 µM [30]: 94%
